Source: ChEMBL document CHEMBL1138363, “N,N'-dihydroxyamidines: a new prodrug principle to improve the oral bioavailability of amidines” (J Med Chem, 2007)

Key:
Settings in all cases: in vivo
Sus scrofa [1] = experiment: Clearance in po dosed pig; format: ADME, organism-based
Summary of the method: (§1)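 Prodrug given orally to three pigs at 10 mg/kg body weight. Heparinized blood samples were centrifuged at 1500g for 10 min at 4 °C, stored at -80 °C and worked up by solid-phase extraction. Some samples were pretreated with β-glucuronidase/sulfatase. Benzamidine and benzamidoxime were measured in plasma by HPLC. Pharmacokinetic parameters were estimated for each pig from the plasma concentration-time curves.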

Sus scrofa [2] = experiment: AUC in po dosed pig; format: ADME, organism-based, Plasma; summary of the method: as §1
[3] = Cmax in po dosed pig; format: ADME, organism-based, Sus scrofa; set-up: route oral; summary of the method: as §1
Sus scrofa [4] = experiment: Plasma concentration in pig at 10 mg/kg, po; format: ADME, organism-based; set-up: dose 10 mg/kg, route oral; summary of the method: as §1
[5] = Mean resident time in po dosed pig; format: ADME, organism-based, Sus scrofa; summary of the method: as §1
[6] = Half life in po dosed pig; format: ADME, organism-based, Sus scrofa; summary of the method: as §1
[7] = Oral bioavailability in pig; format: ADME, organism-based, Sus scrofa; summary of the method: as §1
Sus scrofa [8] = experiment: Volume of distribution in po dosed pig; format: ADME, organism-based; summary of the method: as §1
[9] = Tmax in po dosed pig; format: ADME, organism-based, Sus scrofa; summary of the method: as §1

CL (Sus scrofa [1]) [mL/min/kg]	AUC (Sus scrofa [2]) [µM·h]	Cmax [3] [µM]	concentration (Sus scrofa [4]) [µM]	MRT [5] [h]	half-life [6] [h]	bioavailability [7] [%]	Vd (Sus scrofa [8]) [L/kg]	Tmax [9] [h]	Compound
30	98.7	13.7	13.7	6.16	3.7	91	7.91	2	N=C(N)c1ccccc1 [BENZAMIDINE]
–	–	–	0.4	–	–	–	–	–	NC(=NO)c1ccccc1 [BENZAMIDOXIME]
